Data as given in ChEMBL document CHEMBL1165845, “Synthesis and biological evaluation of analogues of a novel inhibitor of beta-amyloid secretion” (J Med Chem, 2010).

Legend:
Format in all cases: cell-based
Parameters in all cases: scale not given: the % may be the effect or the level left
[1] = system: H4; assay: Induction of alpha-secretase-mediated reduction in amyloid beta secretion in human H4 cells expressing wild type betaAPP695 at 10 uM after 24 hrs […] relative to control
How it was run: (§1)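 Serum-starved H4βAPP695wt cells are treated for 24 h with drug in DMSO (0.02% DMSO vehicle control). Total Aβ in conditioned medium is measured by sandwich ELISA with 6E10 capture and 4G8 detection, normalized to lysate protein by BCA. Cytotoxicity is read as total cell protein. Quadruplicate wells in 1-4 independent experiments give the % decrease versus vehicle.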

[2] = system: H4; assay: Induction of alpha-secretase-mediated reduction in amyloid beta secretion in human H4 cells expressing wild type betaAPP695 at 30 uM after 24 hrs […] relative to control; how it was run: as §1
[3] = system: H4; assay: Cytotoxicity against human H4 cells expressing wild type betaAPP695 assessed as decrease in cell protein at 10 uM after 24 hrs; details: h4, 24 h; how it was run: as §1
[4] = system: H4; assay: Cytotoxicity against human H4 cells expressing wild type betaAPP695 assessed as decrease in cell protein at 30 uM after 24 hrs; details: h4, 24 h; how it was run: as §1

SMILES: O=C(NCCCCNC(=O)c1ccccc1Br)c1ccccc1Br
- Activity [1]: 7.9%

SMILES: Oc1c(Cl)cc(Cl)cc1/C=N/CCSCc1ccccc1Cl
- Activity [1]: 5.3%

SMILES: NC(=O)c1c(Cl)cccc1CSCCNC(=O)c1c(Cl)cccc1Cl
- Activity [1]: 44.7%
- Activity [2]: 49.7%
- Activity [3]: 2.5%
- Activity [4]: -5.6%

SMILES: O=C(NCCS(=O)(=O)Cc1cccc(O)c1)c1c(Cl)cccc1Cl
- Activity [1]: -10.1%
- Activity [2]: 9.6%
- Activity [3]: 7.7%
- Activity [4]: 4.4%

SMILES: O=C(NCCSCc1ccc(O)cc1)c1c(Cl)cccc1Cl
- Activity [1]: 13.1%
- Activity [2]: 56.7%
- Activity [3]: 8.7%
- Activity [4]: 4.4%

SMILES: O=C(NCCSCc1cccc(C(F)(F)F)c1)c1c(Cl)cccc1Cl
- Activity [1]: 73.9%
- Activity [2]: 93.4%
- Activity [3]: 19%
- Activity [4]: 47.8%

SMILES: COc1cccc(OC)c1C(=O)NCCSCc1cccc(Cl)c1
- Activity [1]: -13.1%
- Activity [2]: 11.2%
- Activity [3]: 7.1%
- Activity [4]: -0.6%

SMILES: CCN(CC)CCCNC(=O)c1c(Cl)cccc1Cl
- Activity [1]: 5.1%

SMILES: O=C(NCCSCc1ccc(Cl)cc1)c1ccccc1Cl
- Activity [1]: -12%

SMILES: O=C(NCCSc1ccccc1)c1ccccc1Cl
- Activity [1]: -4.4%

SMILES: O=C(NCCOCc1cccc(Cl)c1)c1c(Cl)cccc1Cl
- Activity [1]: 10.5%
- Activity [2]: -5.1%
- Activity [3]: -9.9%
- Activity [4]: 4.2%

SMILES: CC(C)(CNC(=O)c1c(Cl)cccc1Cl)SCc1ccc(F)cc1
- Activity [1]: 37%

SMILES: N/C(=N\O)c1cccc(CSCCNC(=O)c2c(Cl)cccc2Cl)c1
- Activity [1]: -1.5%
- Activity [2]: 1.6%

SMILES: CN(C)CCCNC(=O)c1c(Cl)cccc1Cl
- Activity [1]: 15.8%

SMILES: Nc1cccc(CSCCNC(=O)c2c(Cl)cccc2Cl)c1
- Activity [1]: 0.1%
- Activity [2]: 17%
- Activity [3]: 15.3%
- Activity [4]: 13.1%

SMILES: O=C(NCCNC(=O)c1ccccc1F)c1ccccc1F
- Activity [1]: 0.2%

SMILES: CN(C)CCNC(=O)c1c(Cl)cccc1Cl
- Activity [1]: 6.6%

SMILES: O=C(NCC[S+]([O-])Cc1cccc(O)c1)c1c(Cl)cccc1Cl (stereo not drawn)
- Activity [1]: -23.7%
- Activity [2]: 15.9%
- Activity [3]: 2.8%
- Activity [4]: 4.4%

SMILES: Clc1cccc(CSCCNCc2c(Cl)cccc2Cl)c1
- Activity [1]: 45.2%
- Activity [2]: 45.6%
- Activity [3]: -3.6%
- Activity [4]: 6.6%

SMILES: O=C(NCCS(=O)(=O)Cc1cccc(Cl)c1)c1c(Cl)cccc1Cl
- Activity [1]: 8.9%
- Activity [2]: 9.3%
- Activity [3]: -2.2%
- Activity [4]: -3.8%

SMILES: N#Cc1cccc(CSCCNC(=O)c2c(Cl)cccc2Cl)c1
- Activity [1]: 20%
- Activity [2]: 38.7%
- Activity [3]: -4.8%
- Activity [4]: 4.3%

SMILES: O=C(NCCSCc1ccc(Cl)c(Cl)c1)c1ccccc1Cl
- Activity [1]: 0.7%

SMILES: O=C(Cc1c(Cl)cccc1Cl)NCCSCc1cccc(Cl)c1
- Activity [1]: 6.7%
- Activity [2]: 13.5%
- Activity [3]: -1.3%
- Activity [4]: -0.7%

SMILES: COc1cccc(CSCCNC(=O)c2c(Cl)cccc2OC)c1
- Activity [1]: -2.9%
- Activity [2]: -4.7%
- Activity [3]: 1.9%
- Activity [4]: 9.3%

SMILES: COc1cccc(CS(=O)(=O)CCNC(=O)c2c(Cl)cccc2Cl)c1
- Activity [1]: 5.3%
- Activity [2]: 4.9%
- Activity [3]: 1.2%
- Activity [4]: 8.9%

SMILES: O=C(NCCSCc1ccc(F)cc1)c1c(F)cccc1Cl
- Activity [1]: 27.3%

SMILES: O=C(NCCSCc1ccccc1Cl)c1ccccc1Cl
- Activity [1]: 4%

SMILES: O=C(NCCSCc1ccccc1)c1ccccc1
- Activity [1]: -5.7%
- Activity [2]: 5.5%
- Activity [3]: 0.7%
- Activity [4]: -4.1%

SMILES: COc1ccc(CSCCNC(=O)c2c(Cl)cccc2Cl)cc1
- Activity [1]: 1.6%
- Activity [2]: 1.1%
- Activity [3]: 6.7%
- Activity [4]: 12.7%

SMILES: O=C(NCc1ccccc1)c1c(F)cccc1Cl
- Activity [1]: 3.8%

SMILES: NC(=O)c1cccc(CSCCNC(=O)c2c(Cl)cccc2Cl)c1
- Activity [1]: 6.2%
- Activity [2]: 32.3%
- Activity [3]: -2.8%
- Activity [4]: -8.6%

SMILES: O=C(NCCSCc1cccc(Cl)c1)c1c([N+](=O)[O-])cccc1[N+](=O)[O-]
- Activity [1]: 28.8%
- Activity [2]: 52.9%
- Activity [3]: 0.1%
- Activity [4]: 17.8%

SMILES: O=C(NCCSCc1cccc(Br)c1)c1c(Cl)cccc1Cl
- Activity [1]: 75%
- Activity [2]: 90.1%
- Activity [3]: 12.3%
- Activity [4]: 38.6%

SMILES: O=C(NCCCCNC(=O)c1c(Cl)cccc1Cl)c1c(Cl)cccc1Cl
- Activity [1]: 4%

SMILES: O=C(NCCSCc1cccc(Cl)c1)c1ccc(F)cc1
- Activity [1]: 6.4%

SMILES: O=C(NCCSCc1cccc(F)c1)c1c(Cl)cccc1Cl
- Activity [1]: 10.2%
- Activity [2]: 36.1%
- Activity [3]: 2.6%
- Activity [4]: 3.7%

SMILES: Cc1cccc(C)c1C(=O)NCCSCc1cccc(Cl)c1
- Activity [1]: 29.5%
- Activity [2]: 51.6%
- Activity [3]: 0.9%
- Activity [4]: -9.4%

SMILES: O=C(NCCSCc1cccc(O)c1)c1c(O)cccc1O
- Activity [1]: -22.5%
- Activity [2]: -25.2%
- Activity [3]: 10.5%
- Activity [4]: 14.3%

SMILES: O=C(NCCOCc1ccccc1)c1ccccc1Cl
- Activity [1]: 10.3%

SMILES: O=C(NCCSCc1cccc(Cl)c1)c1c(C(F)(F)F)cccc1C(F)(F)F
- Activity [1]: 6.2%
- Activity [2]: 13.5%
- Activity [3]: -4.2%
- Activity [4]: -0.4%

SMILES: O=C(NCCSCc1cccc(Cl)c1)c1c(F)cccc1F
- Activity [1]: 4.9%
- Activity [2]: 21.6%
- Activity [3]: 5.1%
- Activity [4]: 8.1%

SMILES: O=C(NCCSCc1cccc(F)c1)c1c(F)cccc1F
- Activity [1]: -16.8%
- Activity [2]: -15.5%
- Activity [3]: 0.1%
- Activity [4]: 1.8%

SMILES: COc1cccc(CSCCNC(=O)c2c([N+](=O)[O-])cccc2[N+](=O)[O-])c1
- Activity [1]: -14.1%
- Activity [2]: -2.8%
- Activity [3]: 3.7%
- Activity [4]: -3.8%

SMILES: O=C(NCCSCc1cccc(Cl)c1)c1ccccc1
- Activity [1]: 0.3%
- Activity [2]: 10.7%
- Activity [3]: 2.4%
- Activity [4]: -4.5%

SMILES: O=Cc1cccc(CSCCNC(=O)c2c(Cl)cccc2Cl)c1
- Activity [1]: 19.9%
- Activity [2]: 36.4%
- Activity [3]: 1.5%
- Activity [4]: -2.1%

SMILES: O=C(NCCSCc1cc(O)cc(O)c1)c1c(Cl)cccc1Cl
- Activity [1]: 3.1%
- Activity [2]: 17.2%
- Activity [3]: -0.4%
- Activity [4]: -0.7%

SMILES: COc1cc(CSCCNC(=O)c2c(Cl)cccc2Cl)cc(OC)c1
- Activity [1]: 47.9%
- Activity [2]: 80.4%
- Activity [3]: 2%
- Activity [4]: -8.7%

SMILES: O=C(NCCSCc1cccc(OCCOCCO)c1)c1c(Cl)cccc1Cl
- Activity [1]: 17.4%
- Activity [2]: 24.3%
- Activity [3]: -7.3%
- Activity [4]: 6.1%

SMILES: O=C(NCCNC(=O)c1c(Cl)cccc1Cl)c1c(Cl)cccc1Cl
- Activity [1]: 7.6%

SMILES: O=C(NCCSCc1ccc(Cl)cc1)c1c(Cl)cccc1Cl
- Activity [1]: 21.8%
- Activity [2]: 36.5%
- Activity [3]: -6.4%
- Activity [4]: 3%

SMILES: O=C(NCCSCc1cccc(NC(=O)C2CC2)c1)c1c(Cl)cccc1Cl
- Activity [1]: -21.4%
- Activity [2]: -2%
- Activity [3]: 3%
- Activity [4]: 3.2%

SMILES: O=C(CSCc1c(F)cccc1Cl)NCc1ccccc1Cl
- Activity [1]: 47.8%

SMILES: O=C(O)c1cccc(CSCCNC(=O)c2c(Cl)cccc2Cl)c1
- Activity [1]: -11.4%
- Activity [2]: -3.8%
- Activity [3]: 7.1%
- Activity [4]: 3.2%

SMILES: O=C(NC1CC1)c1cccc(CSCCNC(=O)c2c(Cl)cccc2Cl)c1
- Activity [1]: 1.9%
- Activity [2]: 11%
- Activity [3]: 0%
- Activity [4]: -1%

SMILES: O=C(NCCSCc1ccc(Cl)cc1Cl)c1ccc(Cl)cc1Cl
- Activity [1]: 39.8%

SMILES: O=C(NCCSCc1cccc(Cl)c1)c1ccccc1Cl
- Activity [1]: 4.7%

SMILES: O=C(NCCS(=O)(=O)Cc1ccc(F)cc1)c1c(F)cccc1Cl
- Activity [1]: 39.2%

SMILES: O=C(NCCSCc1ccc(Cl)c(Cl)c1)c1ccc(Cl)cc1Cl
- Activity [1]: 4.3%

SMILES: COc1cccc(CSCCNC(=O)c2c(OC)cccc2OC)c1
- Activity [1]: 6.2%
- Activity [2]: -0.6%
- Activity [3]: 0.5%
- Activity [4]: 3.9%

SMILES: N=C(NO)c1cccc(CSCCNC(=O)c2c(Cl)cccc2Cl)c1
- Activity [3]: 9.2%
- Activity [4]: 5.9%

SMILES: O=C(NCCSCc1cccc(Br)c1)c1c(Br)cccc1Br
- Activity [1]: 78.6%
- Activity [2]: 87.3%
- Activity [3]: 9.8%
- Activity [4]: 23.9%

SMILES: O=C(NCCSCc1cccc(O)c1O)c1c(Cl)cccc1Cl
- Activity [1]: -4.3%
- Activity [2]: 33.1%
- Activity [3]: -4.8%
- Activity [4]: 14%

SMILES: O=C(NCCSCc1cccc([N+](=O)[O-])c1)c1c(Cl)cccc1Cl
- Activity [1]: 58.5%
- Activity [2]: 72.5%
- Activity [3]: 7.5%
- Activity [4]: 24.6%

SMILES: N#Cc1c(Cl)cccc1CSCCNC(=O)c1c(Cl)cccc1Cl
- Activity [1]: 48.7%
- Activity [2]: 52.3%
- Activity [3]: 3.5%
- Activity [4]: 1.3%

SMILES: O=C(NCC[S+]([O-])Cc1cccc(Cl)c1)c1c(Cl)cccc1Cl (stereo not drawn)
- Activity [1]: 4%
- Activity [2]: -16.5%
- Activity [3]: -4.9%
- Activity [4]: 7.3%

SMILES: CCOC(=O)c1cccc(CSCCNC(=O)c2c(Cl)cccc2Cl)c1
- Activity [1]: 3%
- Activity [2]: 10.1%
- Activity [3]: 5.8%
- Activity [4]: 5.4%

SMILES: COc1cccc(C[S+]([O-])CCNC(=O)c2c(Cl)cccc2Cl)c1 (stereo not drawn)
- Activity [1]: -13.6%
- Activity [2]: -15.8%
- Activity [3]: 1.6%
- Activity [4]: 9.2%

SMILES: O=C(NCCSCc1cccc(Cl)c1)c1c(Br)cccc1Br
- Activity [1]: 74.2%
- Activity [2]: 83.4%
- Activity [3]: 6.7%
- Activity [4]: 20.8%

SMILES: COCCCNC(=O)c1c(Cl)cccc1Cl
- Activity [1]: 6.9%
